Key:
[1] = target: T1, Receptor tyrosine-protein kinase erbB-2 (Homo sapiens, UniProt P04626); settings: BT-474, 0.001 to 1 uM
[2] = AUC (0 to 24 hrs) in Beagle dog at 240 mg/kg, po administered as single dose measured after 0.25 to 24 hrs post dose by LC/MS/MS method; assay type: ADME, organism-based, Canis lupus familiaris; parameters: time < 24 hr, dose 240 mg/kg, route oral; settings: plasma
How it was run: (§1)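 Single oral gavage of 240 mg/kg to beagle dogs (n = 6). Blood sampled at 0.25–24 h, kept on ice, centrifuged within 1 h (1000 × g, 4 °C, 15 min), plasma stored at −20 °C. Drug quantified by validated LC/MS/MS. AUC0–24 from non-compartmental analysis; Cmax and MRT taken directly from concentration–time data.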

[3] = Cmax in Beagle dog at 240 mg/kg, po administered as single dose measured after 0.25 to 24 hrs post dose by LC/MS/MS method; assay type: ADME, organism-based, Canis lupus familiaris; parameters: dose 240 mg/kg, route oral; settings: in vivo
How it was run: as §1

[4] = system: BT-474; assay: Induction of cell cycle arrest in human BT474 cells assessed as accumulation at G1 phase at 0.1 uM incubated for 12 hrs by propidium iodide staining based flow cytometry (reference value: 67%); assay type: functional
[5] = system: Mus musculus; assay: Toxicity in human Calu3 cells xenografted BALB/cA mouse assessed as body weight loss at 100 mg/kg, po measured every other day for 21 days; assay type: organism-based, Calu-3; parameters: dose 100 mg/kg, route oral; settings: in vivo, 504 h
How it was run: (§2)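 Female BALB/cA nude mice, 6–7 weeks old, implanted s.c. on the mid-right flank with 2×10^6 Calu-3 cells in 0.2 ml PBS. At 60–150 mm³ tumour volume, mice randomised into six per treatment group (twelve vehicle controls). Oral dosing in 0.5% CMC aqueous solution with 0.1% Tween-80. Body weight recorded every other day for 21 d.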

[6] = Cmax in Beagle dog at 240 mg/kg, po dosed for 14 days by LC/MS/MS method; assay type: ADME, organism-based, Canis lupus familiaris; parameters: dose 240 mg/kg, route oral; settings: in vivo
How it was run: (§3)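 Beagle dogs (n = 6) dosed by oral gavage at 240 mg/kg daily for 14 consecutive days. Blood taken predose and at 0.25–24 h on days 1 and 14, plasma stored at −20 °C, analysed by validated LC/MS/MS. Half-life and AUC by model-independent methods; Cmax and MRT read from concentration–time data.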

[7] = system: BT-474; assay: Induction of apoptosis in human BT474 cells at 10 uM incubated for 12 hrs by propidium iodide staining based flow cytometry (reference value: 1%); assay type: functional
[8] = system: Mus musculus; assay: Toxicity in human Calu3 cells xenografted BALB/cA mouse assessed as body weight loss at 200 mg/kg, po measured every other day for 21 days; assay type: organism-based, Calu-3; parameters: dose 200 mg/kg, route oral; settings: in vivo, 504 h
How it was run: as §2

[9] = target: T1, Receptor tyrosine-protein kinase erbB-2; assay: Inhibition of HER2 (unknown origin) assessed as reduction in autophosphorylation by ELISA method
How it was run: (§4)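 Phosphotyrosine ELISA with purified kinase (20 ng) and 5 µM ATP in buffer (50 mM HEPES pH 7.4, 20 mM MgCl2, 0.1 mM MnCl2, 0.2 mM Na3VO4, 1 mM DTT), 1 h at 37 °C, DMSO ≤1%. Detection by PY99 antibody, then HRP anti-mouse IgG with o-phenylenediamine, A490. IC50 by Logit from at least three independent tests.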

[10] = system: BT-474; assay: Induction of cell cycle arrest in human BT474 cells assessed as accumulation at S phase at 1 uM incubated for 12 hrs by propidium iodide staining based flow cytometry (reference value: 19%); assay type: functional
[11] = target: T2, Epidermal growth factor receptor (Homo sapiens, UniProt P00533); settings: A-431, 0.001 to 1 uM
T2 sequence (P00533 whole entry): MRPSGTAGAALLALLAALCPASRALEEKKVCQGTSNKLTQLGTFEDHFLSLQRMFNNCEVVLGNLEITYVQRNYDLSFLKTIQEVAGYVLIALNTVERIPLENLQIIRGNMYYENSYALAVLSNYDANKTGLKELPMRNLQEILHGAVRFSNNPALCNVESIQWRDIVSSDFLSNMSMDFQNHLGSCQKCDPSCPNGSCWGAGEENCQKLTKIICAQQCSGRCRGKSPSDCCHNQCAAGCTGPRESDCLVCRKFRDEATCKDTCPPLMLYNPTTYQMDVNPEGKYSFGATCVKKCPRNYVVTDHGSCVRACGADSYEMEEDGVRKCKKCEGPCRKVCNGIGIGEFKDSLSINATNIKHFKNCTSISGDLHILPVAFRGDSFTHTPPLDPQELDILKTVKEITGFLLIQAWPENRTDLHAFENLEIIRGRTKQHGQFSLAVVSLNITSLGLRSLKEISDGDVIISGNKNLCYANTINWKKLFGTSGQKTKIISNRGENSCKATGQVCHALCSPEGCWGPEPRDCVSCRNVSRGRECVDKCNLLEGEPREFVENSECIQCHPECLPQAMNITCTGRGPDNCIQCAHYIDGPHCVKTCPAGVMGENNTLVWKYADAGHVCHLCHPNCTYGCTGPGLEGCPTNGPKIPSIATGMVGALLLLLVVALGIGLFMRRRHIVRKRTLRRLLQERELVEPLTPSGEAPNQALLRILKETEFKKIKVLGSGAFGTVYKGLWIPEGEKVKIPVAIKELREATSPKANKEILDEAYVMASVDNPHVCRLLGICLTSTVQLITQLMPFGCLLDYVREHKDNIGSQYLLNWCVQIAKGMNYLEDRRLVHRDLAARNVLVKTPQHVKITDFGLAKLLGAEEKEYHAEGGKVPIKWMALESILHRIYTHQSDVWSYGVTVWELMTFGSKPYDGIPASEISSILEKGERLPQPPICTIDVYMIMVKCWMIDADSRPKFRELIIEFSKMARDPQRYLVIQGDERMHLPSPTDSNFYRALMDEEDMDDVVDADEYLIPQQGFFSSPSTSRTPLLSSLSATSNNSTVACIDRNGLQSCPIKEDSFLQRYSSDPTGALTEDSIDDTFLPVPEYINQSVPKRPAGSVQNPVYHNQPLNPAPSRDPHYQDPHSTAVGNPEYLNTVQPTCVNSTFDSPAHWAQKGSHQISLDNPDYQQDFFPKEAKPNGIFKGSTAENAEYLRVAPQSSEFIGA

[12] = system: NCI-H460; assay: cells; settings: Homo sapiens, NCI-H460, 72 h
[13] = Clearance in Beagle dog at 240 mg/kg, po dosed for 14 days by LC/MS/MS method; assay type: ADME, organism-based, Canis lupus familiaris; parameters: dose 240 mg/kg, route oral; settings: in vivo
How it was run: as §3

[14] = Antitumor activity against human Calu3 cells xenografted in BALB/cA mouse assessed as tumor growth inhibition at 100 mg/kg, po; assay type: functional; settings: Calu-3, read-out: TGI
How it was run: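 Female BALB/cA nude mice, 6–7 weeks old, implanted s.c. on midright side with 2×10^6 Calu-3 cells in 0.2 ml PBS. Grouped at 60–150 mm³ tumour volume (6 per treated group, 12 vehicle). Oral dosing in 0.5% CMC with 0.1% Tween-80. Caliper volume = L×W²×0.5; inhibition = (1 − T/C)×100% on relative tumour volume; weight tracked for 21 d.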

[15] = Tmax in Beagle dog at 240 mg/kg, po administered as single dose measured after 0.25 to 24 hrs post dose by LC/MS/MS method; assay type: ADME, organism-based, Canis lupus familiaris; parameters: dose 240 mg/kg, route oral; settings: in vivo
How it was run: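 Beagle dogs (n = 6), single oral gavage dose of 240 mg/kg. Plasma levels measured by validated LC/MS/MS. Tmax read directly from the concentration-time data.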

[16] = target: T1, Receptor tyrosine-protein kinase erbB-2; settings: BT-474, 0.001 to 1 uM; remark: listed apart in the source
[17] = target: Mast/stem cell growth factor receptor Kit (Homo sapiens, UniProt P10721); assay: Inhibition of c-KIT (unknown origin) by ELISA method
Mast/stem cell growth factor receptor Kit, sequence (P10721 whole entry): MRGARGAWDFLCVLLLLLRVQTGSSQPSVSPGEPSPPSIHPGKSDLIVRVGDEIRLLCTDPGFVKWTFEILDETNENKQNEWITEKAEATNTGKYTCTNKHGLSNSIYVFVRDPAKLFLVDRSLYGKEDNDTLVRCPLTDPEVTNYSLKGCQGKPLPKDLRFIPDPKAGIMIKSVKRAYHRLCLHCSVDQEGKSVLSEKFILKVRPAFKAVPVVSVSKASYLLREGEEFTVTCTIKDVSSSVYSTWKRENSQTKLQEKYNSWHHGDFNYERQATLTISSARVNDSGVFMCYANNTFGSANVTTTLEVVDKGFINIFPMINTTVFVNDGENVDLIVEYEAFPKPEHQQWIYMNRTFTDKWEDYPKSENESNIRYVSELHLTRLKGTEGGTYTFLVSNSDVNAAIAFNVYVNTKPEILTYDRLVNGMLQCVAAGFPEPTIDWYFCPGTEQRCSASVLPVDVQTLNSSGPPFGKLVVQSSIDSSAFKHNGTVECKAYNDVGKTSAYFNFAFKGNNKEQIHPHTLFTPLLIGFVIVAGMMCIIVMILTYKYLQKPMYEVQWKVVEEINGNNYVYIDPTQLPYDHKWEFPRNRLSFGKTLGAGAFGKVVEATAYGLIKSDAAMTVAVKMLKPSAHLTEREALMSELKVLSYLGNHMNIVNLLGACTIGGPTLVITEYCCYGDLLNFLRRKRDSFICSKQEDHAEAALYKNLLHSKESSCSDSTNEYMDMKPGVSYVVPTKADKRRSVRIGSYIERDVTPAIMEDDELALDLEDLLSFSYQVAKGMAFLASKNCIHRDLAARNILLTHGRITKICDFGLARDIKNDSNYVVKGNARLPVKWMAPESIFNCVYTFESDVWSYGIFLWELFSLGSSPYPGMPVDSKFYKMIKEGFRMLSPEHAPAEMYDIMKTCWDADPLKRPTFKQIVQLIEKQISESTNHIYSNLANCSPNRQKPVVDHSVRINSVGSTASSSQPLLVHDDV
How it was run: as §4

[18] = Tmax in Beagle dog at 240 mg/kg, po dosed for 14 days by LC/MS/MS method; assay type: ADME, organism-based, Canis lupus familiaris; parameters: dose 240 mg/kg, route oral; settings: in vivo
How it was run: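 Beagle dogs (n = 6) given 240 mg/kg daily by oral gavage for 14 consecutive days. On days 1 and 14, blood taken predose and at 0.25–24 h post-dose. Plasma held at -20 °C, then quantified by validated LC/MS/MS. Tmax taken directly from the plasma concentration-time data.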

[19] = system: MRC5; assay: cells; settings: Homo sapiens, MRC5, 72 h
[20] = target: T2, Epidermal growth factor receptor; assay: Inhibition of HER1 (unknown origin) assessed as reduction in autophosphorylation by ELISA method
[21] = system: BT-474; assay: Induction of cell cycle arrest in human BT474 cells assessed as accumulation at G1 phase at 1 uM incubated for 12 hrs by propidium iodide staining based flow cytometry (reference value: 67%); assay type: functional
[22] = Elimination half life in Beagle dog at 240 mg/kg, po dosed for 14 days by LC/MS/MS method; assay type: ADME, organism-based, Canis lupus familiaris; parameters: dose 240 mg/kg, route oral; settings: in vivo, read-out: beta t1/2 (converted)
How it was run: as §3

[23] = system: BT-474; assay: Induction of cell cycle arrest in human BT474 cells assessed as accumulation at S phase at 0.001 uM incubated for 12 hrs by propidium iodide staining based flow cytometry (reference value: 19%); assay type: functional
[24] = system: BT-474; assay: Induction of apoptosis in human BT474 cells at 1 uM incubated for 12 hrs by propidium iodide staining based flow cytometry (reference value: 1%); assay type: functional
[25] = system: MCF7; assay: Cytotoxicity against human MCF7 cells assessed as inhibition of cell growth after 72 hrs by sulforhodamine B assay; assay type: functional, cell-based; settings: MCF7, 72 h
How it was run: (§5)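 Cells grown in RPMI-1640 with 5% FBS and plated at 5.0×10^4/ml. Next day exposed to 0.5–5000 ng/ml for 3 days. Survival read by sulforhodamine B staining. IC50 taken from growth curves; mean of at least three determinations.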

[26] = target: Vascular endothelial growth factor receptor 2 (Homo sapiens, UniProt P35968); assay: Inhibition of KDR (unknown origin) by ELISA method
Vascular endothelial growth factor receptor 2, sequence (P35968 whole entry): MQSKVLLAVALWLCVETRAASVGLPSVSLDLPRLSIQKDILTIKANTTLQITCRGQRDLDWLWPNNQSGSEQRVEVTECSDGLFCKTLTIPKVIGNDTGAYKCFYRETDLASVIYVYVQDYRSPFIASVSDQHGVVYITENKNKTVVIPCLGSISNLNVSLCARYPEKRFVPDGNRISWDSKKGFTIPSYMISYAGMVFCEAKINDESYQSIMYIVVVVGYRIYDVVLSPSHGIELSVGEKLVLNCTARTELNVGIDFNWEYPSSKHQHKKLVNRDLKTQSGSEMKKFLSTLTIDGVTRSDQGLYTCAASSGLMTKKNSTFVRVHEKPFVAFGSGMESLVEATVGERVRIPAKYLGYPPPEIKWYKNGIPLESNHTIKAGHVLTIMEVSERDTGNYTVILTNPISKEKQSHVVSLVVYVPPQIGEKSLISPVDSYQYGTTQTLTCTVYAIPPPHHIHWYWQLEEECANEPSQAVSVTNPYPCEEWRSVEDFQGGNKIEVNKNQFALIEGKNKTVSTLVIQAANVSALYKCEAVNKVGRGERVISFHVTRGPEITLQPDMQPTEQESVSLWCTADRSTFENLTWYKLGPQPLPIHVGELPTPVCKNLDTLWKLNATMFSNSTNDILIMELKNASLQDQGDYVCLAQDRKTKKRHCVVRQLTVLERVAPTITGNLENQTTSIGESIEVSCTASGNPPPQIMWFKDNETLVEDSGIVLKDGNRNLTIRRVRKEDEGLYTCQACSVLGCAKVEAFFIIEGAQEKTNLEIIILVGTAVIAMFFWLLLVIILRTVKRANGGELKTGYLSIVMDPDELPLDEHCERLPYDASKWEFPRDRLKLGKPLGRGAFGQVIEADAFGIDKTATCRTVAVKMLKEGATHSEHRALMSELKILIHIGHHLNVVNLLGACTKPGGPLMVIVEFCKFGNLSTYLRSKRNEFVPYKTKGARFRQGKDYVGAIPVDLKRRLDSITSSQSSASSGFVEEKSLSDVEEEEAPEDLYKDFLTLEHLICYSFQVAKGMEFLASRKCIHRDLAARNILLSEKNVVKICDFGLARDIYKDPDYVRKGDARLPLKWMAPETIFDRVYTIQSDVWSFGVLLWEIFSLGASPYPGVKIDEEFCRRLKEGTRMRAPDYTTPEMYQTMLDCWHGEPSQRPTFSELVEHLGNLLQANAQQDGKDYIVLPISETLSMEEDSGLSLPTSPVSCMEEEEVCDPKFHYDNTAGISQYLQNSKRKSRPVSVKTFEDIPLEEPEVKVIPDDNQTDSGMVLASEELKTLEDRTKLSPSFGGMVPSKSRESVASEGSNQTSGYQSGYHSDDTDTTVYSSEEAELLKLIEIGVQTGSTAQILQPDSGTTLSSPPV
How it was run: as §4

[27] = Cytotoxicity against human SKBR3 cells assessed as inhibition of cell growth after 72 hrs by sulforhodamine B assay; assay type: functional, cell-based; settings: SK-BR-3, 72 h
How it was run: as §5

T1 sequence (P04626 whole entry): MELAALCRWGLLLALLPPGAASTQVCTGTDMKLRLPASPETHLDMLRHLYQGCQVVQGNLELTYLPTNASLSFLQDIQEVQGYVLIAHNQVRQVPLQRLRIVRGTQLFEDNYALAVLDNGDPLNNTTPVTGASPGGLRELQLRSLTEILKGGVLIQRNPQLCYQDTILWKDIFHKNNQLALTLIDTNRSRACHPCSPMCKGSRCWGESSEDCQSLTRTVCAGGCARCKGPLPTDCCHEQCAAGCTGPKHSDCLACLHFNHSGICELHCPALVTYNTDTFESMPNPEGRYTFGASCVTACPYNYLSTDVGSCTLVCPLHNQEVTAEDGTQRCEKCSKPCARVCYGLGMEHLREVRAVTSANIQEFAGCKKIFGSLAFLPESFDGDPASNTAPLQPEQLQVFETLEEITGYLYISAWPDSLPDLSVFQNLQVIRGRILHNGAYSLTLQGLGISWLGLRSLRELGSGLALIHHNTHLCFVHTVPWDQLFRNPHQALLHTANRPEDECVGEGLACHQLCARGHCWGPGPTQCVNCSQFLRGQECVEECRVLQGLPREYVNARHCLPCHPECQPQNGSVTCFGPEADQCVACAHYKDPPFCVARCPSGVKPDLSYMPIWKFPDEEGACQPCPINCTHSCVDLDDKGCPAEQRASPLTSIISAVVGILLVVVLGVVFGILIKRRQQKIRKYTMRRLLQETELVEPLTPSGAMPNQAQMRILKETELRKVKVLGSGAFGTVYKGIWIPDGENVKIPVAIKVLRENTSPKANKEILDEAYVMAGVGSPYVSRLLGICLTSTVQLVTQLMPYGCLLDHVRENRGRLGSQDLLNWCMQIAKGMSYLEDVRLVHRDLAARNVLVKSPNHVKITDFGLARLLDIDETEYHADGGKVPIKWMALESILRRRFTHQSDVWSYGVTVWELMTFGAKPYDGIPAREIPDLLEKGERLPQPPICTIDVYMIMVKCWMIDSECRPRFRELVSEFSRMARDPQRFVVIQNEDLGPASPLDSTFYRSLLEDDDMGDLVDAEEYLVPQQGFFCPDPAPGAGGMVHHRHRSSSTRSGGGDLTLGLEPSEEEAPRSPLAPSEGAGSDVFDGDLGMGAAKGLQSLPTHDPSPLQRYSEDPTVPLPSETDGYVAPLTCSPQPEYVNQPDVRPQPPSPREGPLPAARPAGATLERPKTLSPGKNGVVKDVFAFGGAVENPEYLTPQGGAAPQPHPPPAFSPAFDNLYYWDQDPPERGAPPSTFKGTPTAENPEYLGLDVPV

inhibition [1]: Dose-dependent effect
AUC(0-t) at 24 h [2]: 29800 ng·h/mL
Cmax [3]: 3100 ng/mL
Cmax [6]: 2900 ng/mL
IC50 [9]: 0.5 nM
inhibition [11]: Dose-dependent effect
IC50 [12]: > 100000 nM
CL/F [13]: 432 mL/min
Tmax [15]: 4 h
inhibition [16]: Dose-dependent effect
IC50 [17]: > 200000 nM
Tmax [18]: 4.5 h
IC50 [20]: 4.1 nM
half-life [22]: 4.8 h
IC50 [26]: > 200000 nM
SMILES: CN(C)[C@H](CS(C)(=O)=O)c1ccc(-c2ccc3ncnc(Nc4ccc(OCc5cccc(F)c5)c(Cl)c4)c3c2)o1
Activity [4]: 84%
Activity [5]: Non-toxic
Activity [7]: 11%
Activity [8]: Non-toxic
Activity [10]: 6%
inhibition in vivo at 100 mg/kg [14]: 68%
IC50 [19]: > 100000 nM
Activity [21]: 82%
Activity [23]: 16%
Activity [24]: 5%
IC50 [25]: 5670 nM
IC50 [27]: 18.4 nM

From ChEMBL document CHEMBL3352165 (Eur J Med Chem, 2014)
